According to ChEMBL document CHEMBL4028872, “Structure-Activity Relationship, Pharmacological Characterization, and Molecular Modeling of Noncompetitive Inhibitors of the Betaine/γ-Aminobutyric Acid Transporter 1 (BGT1)” (J Med Chem, 2017):
pIC50: −log10 of the molar value. The source made the active and inactive calls. The rule behind the calls is not given here.

Assays:
[1] = biological target: D(2) dopamine receptor (Homo sapiens) (UniProt P14416); assay: Displacement of [3H]N-methylspiperone from human Dopamine receptor D2 receptor expressed in fibroblast cell membranes at 10 uM after 90 mins by scintillation counting method
[2] = biological target: Sodium- and chloride-dependent betaine transporter (Homo sapiens, UniProt P48065, Y453S/Y454A); assay: Inhibition of human BGT1 Y453S/Y454A double mutant expressed in tsA201 cells assessed as reduction in [3H]GABA uptake after 3 mins by scintillation counting method; type: cell-based; details: for pIC50: read-out: IC50
Outline: (§1)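 tsA201 cells transiently transfected with wild-type or mutant human BGT1 (PolyFect) were plated about 24 h before assay. Three ice-cold washes followed, then scintillation counting.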

[3] = biological target: T1, Sodium- and chloride-dependent betaine transporter (Homo sapiens, UniProt P48065); assay: Inhibition of human BGT1 expresses in tsA201 cells assessed as reduction in [3H]GABA uptake after 3 mins by scintillation counting method; type: cell-based; details: for pIC50: read-out: IC50; outline: as §1
T1 sequence (P48065 whole entry): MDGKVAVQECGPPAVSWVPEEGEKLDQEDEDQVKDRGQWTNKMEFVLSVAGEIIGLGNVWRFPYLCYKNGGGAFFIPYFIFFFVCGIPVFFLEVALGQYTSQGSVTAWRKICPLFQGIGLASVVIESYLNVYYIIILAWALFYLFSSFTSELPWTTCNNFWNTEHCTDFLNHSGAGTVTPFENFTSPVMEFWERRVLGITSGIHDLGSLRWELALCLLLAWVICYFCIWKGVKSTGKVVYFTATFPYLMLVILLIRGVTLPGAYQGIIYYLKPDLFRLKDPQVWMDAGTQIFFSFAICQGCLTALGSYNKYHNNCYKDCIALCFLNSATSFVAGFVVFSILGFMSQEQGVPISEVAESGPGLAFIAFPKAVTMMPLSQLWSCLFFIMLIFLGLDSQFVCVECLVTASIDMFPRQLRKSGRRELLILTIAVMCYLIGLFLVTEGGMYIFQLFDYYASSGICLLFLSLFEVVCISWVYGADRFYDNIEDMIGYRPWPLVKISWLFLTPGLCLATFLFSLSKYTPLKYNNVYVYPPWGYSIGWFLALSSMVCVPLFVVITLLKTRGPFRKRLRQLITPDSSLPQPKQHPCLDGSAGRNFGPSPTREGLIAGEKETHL

GABA transporter 3 = biological target: T2, GABA transporter 3 (Mus musculus, UniProt P31649); assay: Inhibition of mouse GAT2 expressed in HEK293 cells assessed as reduction in [3H]GABA uptake after 3 mins by scintillation counting method; type: cell-based
T2 sequence (P31649 whole entry): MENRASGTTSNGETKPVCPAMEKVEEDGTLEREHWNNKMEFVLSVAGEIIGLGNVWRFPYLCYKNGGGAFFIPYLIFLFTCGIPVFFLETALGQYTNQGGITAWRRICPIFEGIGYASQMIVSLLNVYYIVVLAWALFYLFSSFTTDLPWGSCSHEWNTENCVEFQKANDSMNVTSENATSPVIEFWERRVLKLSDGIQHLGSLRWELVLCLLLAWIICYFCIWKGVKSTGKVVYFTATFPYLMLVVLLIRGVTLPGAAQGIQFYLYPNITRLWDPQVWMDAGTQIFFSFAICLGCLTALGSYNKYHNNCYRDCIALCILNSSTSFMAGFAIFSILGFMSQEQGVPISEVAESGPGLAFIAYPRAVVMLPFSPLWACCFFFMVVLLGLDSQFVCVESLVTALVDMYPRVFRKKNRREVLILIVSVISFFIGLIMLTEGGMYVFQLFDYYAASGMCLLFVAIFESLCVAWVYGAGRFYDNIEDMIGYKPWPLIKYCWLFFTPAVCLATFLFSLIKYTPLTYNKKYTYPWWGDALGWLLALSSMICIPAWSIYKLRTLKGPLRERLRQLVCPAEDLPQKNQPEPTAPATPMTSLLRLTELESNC
Outline: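 HEK293 cells stably expressing mouse GAT2 were kept under blasticidin-S (5 µg/mL) selection. Ice-cold washes preceded scintillation counting. IC50 came from a variable-slope sigmoidal fit.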

[4] = biological target: Sodium- and chloride-dependent betaine transporter (Homo sapiens, UniProt P48065, Y453A); assay: Inhibition of human BGT1 Y453A mutant expressed in tsA201 cells assessed as reduction in [3H]GABA uptake after 3 mins by scintillation counting method; type: cell-based; outline: as §1
[5] = biological target: D(1A) dopamine receptor (Homo sapiens) (UniProt P21728); assay: Displacement of [3H]SCH23390 from human Dopamine receptor D1 receptor expressed in HEKT cell membranes at 10 uM after 90 mins by scintillation counting method
[6] = biological target: T3, Sodium- and chloride-dependent GABA transporter 3 (Homo sapiens, UniProt P48066); assay: Inhibition of human GAT3 expresses in tsA201 cells assessed as reduction in [3H]GABA uptake after 3 mins by scintillation counting method; type: cell-based
T3 sequence (P48066 whole entry): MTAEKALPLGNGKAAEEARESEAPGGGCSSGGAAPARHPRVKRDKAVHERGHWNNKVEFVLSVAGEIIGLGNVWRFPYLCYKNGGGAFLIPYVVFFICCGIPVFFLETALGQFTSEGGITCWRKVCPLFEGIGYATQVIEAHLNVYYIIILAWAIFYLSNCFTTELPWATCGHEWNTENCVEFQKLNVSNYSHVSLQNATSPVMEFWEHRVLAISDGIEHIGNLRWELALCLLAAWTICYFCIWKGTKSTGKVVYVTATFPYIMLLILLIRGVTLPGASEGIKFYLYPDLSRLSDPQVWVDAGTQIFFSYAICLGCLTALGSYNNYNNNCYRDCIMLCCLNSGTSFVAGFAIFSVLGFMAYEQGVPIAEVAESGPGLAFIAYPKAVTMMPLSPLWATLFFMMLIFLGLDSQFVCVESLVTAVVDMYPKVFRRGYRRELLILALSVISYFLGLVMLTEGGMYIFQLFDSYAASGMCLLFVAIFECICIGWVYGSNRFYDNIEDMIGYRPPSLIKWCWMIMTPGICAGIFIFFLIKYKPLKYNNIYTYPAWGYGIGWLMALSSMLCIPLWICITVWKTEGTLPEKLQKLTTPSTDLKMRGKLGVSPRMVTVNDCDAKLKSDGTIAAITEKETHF
Outline: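 Wild-type human GAT transiently expressed in tsA201 cells via pcDNA5/FRT and PolyFect. Uptake of 30 nM [3H]GABA was run for 3 min at 37 °C in HBSS/20 mM HEPES with 1 mM CaCl2 and 1 mM MgCl2, pH 7.4, across a range of test concentrations. Ice-cold washes were followed by scintillation counting. IC50 was obtained by sigmoidal variable-slope fitting, reported as mean pIC50 ± S.E.M.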

Chain of Sodium- and chloride-dependent betaine transporter (Homo sapiens, UniProt P48065, Y453S/Y454A) (P48065 whole entry Y453S/Y454A): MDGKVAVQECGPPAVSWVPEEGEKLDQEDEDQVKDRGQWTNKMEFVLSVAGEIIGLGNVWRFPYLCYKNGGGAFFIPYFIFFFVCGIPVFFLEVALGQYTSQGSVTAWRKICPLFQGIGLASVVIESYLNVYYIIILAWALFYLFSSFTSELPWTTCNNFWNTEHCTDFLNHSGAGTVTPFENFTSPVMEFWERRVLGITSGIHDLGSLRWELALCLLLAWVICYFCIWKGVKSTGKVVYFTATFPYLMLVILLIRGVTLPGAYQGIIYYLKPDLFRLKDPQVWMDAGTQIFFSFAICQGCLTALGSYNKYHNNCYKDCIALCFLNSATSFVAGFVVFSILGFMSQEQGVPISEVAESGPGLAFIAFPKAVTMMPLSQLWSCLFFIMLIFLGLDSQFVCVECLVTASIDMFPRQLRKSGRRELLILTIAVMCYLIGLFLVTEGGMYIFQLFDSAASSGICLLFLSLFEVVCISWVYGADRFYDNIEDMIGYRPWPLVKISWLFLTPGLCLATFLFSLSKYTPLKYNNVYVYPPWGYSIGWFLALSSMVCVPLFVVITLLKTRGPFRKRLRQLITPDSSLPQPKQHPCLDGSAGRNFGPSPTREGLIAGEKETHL
Chain of Sodium- and chloride-dependent betaine transporter (Homo sapiens, UniProt P48065, Y453A) (P48065 whole entry Y453A): as the sequence (P48065 whole entry Y453S/Y454A) above, with S453A, A454Y counted along it
Chain of D(2) dopamine receptor (Homo sapiens) (P14416 whole entry): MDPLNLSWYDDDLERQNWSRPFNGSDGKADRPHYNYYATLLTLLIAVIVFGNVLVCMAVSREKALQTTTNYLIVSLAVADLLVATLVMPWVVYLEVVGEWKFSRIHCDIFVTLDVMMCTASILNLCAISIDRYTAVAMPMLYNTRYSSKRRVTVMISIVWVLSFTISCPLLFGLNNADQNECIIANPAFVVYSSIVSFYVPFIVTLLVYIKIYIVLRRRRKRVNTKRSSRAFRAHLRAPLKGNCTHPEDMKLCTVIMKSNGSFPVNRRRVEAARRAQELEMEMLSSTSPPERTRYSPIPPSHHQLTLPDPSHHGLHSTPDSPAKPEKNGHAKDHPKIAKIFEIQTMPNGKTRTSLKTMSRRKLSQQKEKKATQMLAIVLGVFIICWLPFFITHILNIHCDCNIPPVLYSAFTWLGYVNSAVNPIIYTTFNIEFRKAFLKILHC
Chain of D(1A) dopamine receptor (Homo sapiens) (P21728 whole entry): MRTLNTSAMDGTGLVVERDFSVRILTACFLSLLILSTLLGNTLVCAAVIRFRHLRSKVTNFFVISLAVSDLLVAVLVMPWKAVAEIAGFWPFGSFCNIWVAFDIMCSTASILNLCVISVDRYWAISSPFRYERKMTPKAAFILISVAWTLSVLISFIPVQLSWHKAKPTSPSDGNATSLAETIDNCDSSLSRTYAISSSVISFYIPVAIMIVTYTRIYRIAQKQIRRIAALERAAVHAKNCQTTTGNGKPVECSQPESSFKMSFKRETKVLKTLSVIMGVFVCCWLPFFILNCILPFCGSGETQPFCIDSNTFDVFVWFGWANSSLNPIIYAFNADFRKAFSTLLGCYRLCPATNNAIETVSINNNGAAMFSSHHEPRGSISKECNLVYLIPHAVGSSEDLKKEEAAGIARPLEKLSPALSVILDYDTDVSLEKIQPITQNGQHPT

| Compound | inhibition [1] | pIC50 [2] | IC50 ([2]; read-out: pIC50 (converted)) [µM] | pIC50 [3] | IC50 ([3]; read-out: pIC50 (converted)) [µM] | pIC50 (GABA transporter 3) | pIC50 [4] | inhibition [5] | pIC50 ([6]; read-out: IC50) | pIC50 [6] |
| --- | --- | --- | --- | --- | --- | --- | --- | --- | --- | --- |
| O=C(NC1CCN(Cc2ccccc2)CC1)c1ccc(Cl)nc1Cl | inactive | 4.82 | 12.9 | 4.36 | 40.7 | < 3.40 | 4.64 | inactive | < 3.00 |  |
| O=C(NC1CCN(Cc2ccccc2)CC1)c1ccc(Cl)cc1Cl | Active | 5.22 |  | 4.74 |  | < 3.70 | 4.72 | Active |  | < 4.00 |
